The experiment deals with Delta-type opioid receptor (Homo sapiens, UniProt P41143). Nature of the experiment: Displacement of [3H]naltrindole from human delta opioid receptor expressed in CHO cells. The method in brief:
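CHO cells stably expressing a single human opioid receptor were grown in DMEM with 10% FBS and penicillin/streptomycin at 37 °C in 5% CO2. Their membranes were incubated with radioligand and 12 concentrations of test compound at 25 °C in 50 mM Tris-HCl, pH 7.5.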
In general terms: Displacement assays read how much labelled ligand stays bound in the presence of the test substance.

pKi: −log10 of the molar value.

Sequence of Delta-type opioid receptor (P41143 whole entry): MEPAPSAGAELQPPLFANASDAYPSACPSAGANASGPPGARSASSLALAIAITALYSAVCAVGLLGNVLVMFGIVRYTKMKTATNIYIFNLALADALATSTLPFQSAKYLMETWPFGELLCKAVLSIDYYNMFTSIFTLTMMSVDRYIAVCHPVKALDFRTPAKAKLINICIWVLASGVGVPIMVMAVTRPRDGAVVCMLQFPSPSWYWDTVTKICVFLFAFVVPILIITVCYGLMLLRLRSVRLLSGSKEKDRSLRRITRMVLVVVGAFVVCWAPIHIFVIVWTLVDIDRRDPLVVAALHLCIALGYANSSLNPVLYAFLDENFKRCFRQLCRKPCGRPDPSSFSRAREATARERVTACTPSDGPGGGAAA

By pKi is commonly meant −log10 of the Ki, conventionally taken in molar units. A high value points to a low Ki. `O=C(CCCCC(=O)NCc1cc2c(cc1O)[C@@]13CCCC[C@H]1[C@@H](C2)N(CC1CCC1)CC3)NCc1cc2c(cc1O)[C@@]13CCCC[C@H]1[C@@H](C2)N(CC1CCC1)CC3` [Hexanedioic Acid Bis(17-N-cyclobutylmethyl-3-hydroxymorphinan-2-methyl)amide] had a pKi of 6.20.

The values are drawn from BindingDB's records for doi:10.1021/jm9013482 (Harvard Medical School, 2010).
